Source: ChEMBL document CHEMBL2057101, “Fluorocyclines. 2. Optimization of the C-9 side-chain for antibacterial activity and oral efficacy” (J Med Chem, 2012)
≈ marks a conversion by molar mass, not a printed value.

What was measured:
Type in all cases: functional
Staphylococcus aureus [1] = experiment: Antibacterial activity against tetracycline-susceptible Staphylococcus aureus ATCC 13709 Smith isolate SA100
Method in brief: (§1)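 Broth microdilution MIC following CLSI methods in cation-adjusted Mueller Hinton broth, prepared fresh and held at 4 °C before testing. Defibrinated horse blood added to the medium where appropriate. Runs accepted when quality control ranges for comparator antibiotics and ATCC QC strains were met.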

Staphylococcus aureus [2] = experiment: Antibacterial activity against tetracycline-resistant Staphylococcus aureus isolate SA161 expressing TetM gene; method in brief: as §1
Staphylococcus aureus [3] = experiment: Antibacterial activity against tetracycline-resistant Staphylococcus aureus isolate SA158 expressing TetK gene
Streptococcus pneumoniae [4] = experiment: Antibacterial activity against Streptococcus pneumoniae ATCC 49619 isolate 106
Method in brief: (§2)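 MIC by broth microdilution in liquid medium per CLSI, in cation-adjusted Mueller Hinton broth made fresh and held at 4 °C before testing. Horse blood (defibrinated) added to the medium where appropriate. Runs were accepted only when the comparator antibiotics and ATCC QC strains fell within their recommended ranges.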

Streptococcus pneumoniae [5] = experiment: Antibacterial activity against tetracycline-resistant Streptococcus pneumoniae isolate 160 expressing tetM gene
Escherichia coli [6] = experiment: Antibacterial activity against Escherichia coli ATCC 25922 isolate 107; method in brief: as §2
Escherichia coli [7] = experiment: Antibacterial activity against Escherichia coli isolate EC155 expressing tetA gene; method in brief: as §2
Klebsiella pneumoniae = experiment: Antibacterial activity against Klebsiella pneumoniae ATCC 13883; method in brief: as §2

SMILES | MIC (Staphylococcus aureus [1]) [µg/mL] | MIC (Staphylococcus aureus [2]) [µg/mL] | MIC (Staphylococcus aureus [3]) [µg/mL] | MIC (Streptococcus pneumoniae [4]) [µg/mL] | MIC (Streptococcus pneumoniae [5]) [µg/mL] | MIC (Escherichia coli [6]) [µg/mL] | MIC (Escherichia coli [7]) [µg/mL] | MIC (Klebsiella pneumoniae) [µg/mL]
CN(C)[C@@H]1C(O)=C(C(N)=O)C(=O)[C@@]2(O)C(O)=C3C(=O)c4c(O)c(NC(=O)CNC(C)(C)C)cc(F)c4C[C@H]3C[C@@H]12 | 0.25 (≈ 0.446 µM) | 0.25 (≈ 0.446 µM) | 0.063 (≈ 0.112 µM) | 0.016 (≈ 0.0285 µM) | 0.016 (≈ 0.0285 µM) | 0.25 (≈ 0.446 µM) | 2 (≈ 3.57 µM) | 1 (≈ 1.78 µM)
CN(C)[C@@H]1C(O)=C(C(N)=O)C(=O)[C@@]2(O)C(O)=C3C(=O)c4c(O)c(NC(=O)[C@H]5CCCN5C)cc(F)c4C[C@H]3C[C@@H]12 | 2 (≈ 3.58 µM) | 2 (≈ 3.58 µM) | 2 (≈ 3.58 µM) | 0.25 (≈ 0.448 µM) | 0.25 (≈ 0.448 µM) | 2 (≈ 3.58 µM) | 16 (≈ 28.6 µM) | 4 (≈ 7.16 µM)
CC(C)N1CCC[C@H]1C(=O)Nc1cc(F)c2c(c1O)C(=O)C1=C(O)[C@]3(O)C(=O)C(C(N)=O)=C(O)[C@@H](N(C)C)[C@@H]3C[C@@H]1C2 | 0.5 (≈ 0.852 µM) | 1 (≈ 1.7 µM) | 0.25 (≈ 0.426 µM) | ≤ 0.016 | ≤ 0.016 | 2 (≈ 3.41 µM) | 8 (≈ 13.6 µM) | –
CN(C)[C@@H]1C(O)=C(C(N)=O)C(=O)[C@@]2(O)C(O)=C3C(=O)c4c(O)c(NC(=O)[C@@H]5C[C@@H](F)CN5C)cc(F)c4C[C@H]3C[C@@H]12 | 0.5 (≈ 0.867 µM) | 2 (≈ 3.47 µM) | 1 (≈ 1.73 µM) | 0.063 (≈ 0.109 µM) | 0.063 (≈ 0.109 µM) | 4 (≈ 6.94 µM) | > 32 | 8 (≈ 13.9 µM)
CN(C)[C@@H]1C(O)=C(C(N)=O)C(=O)[C@@]2(O)C(O)=C3C(=O)c4c(O)c(NC(=O)[C@@H]5CC(F)(F)CN5C)cc(F)c4C[C@H]3C[C@@H]12 | 1 (≈ 1.68 µM) | 1 (≈ 1.68 µM) | 1 (≈ 1.68 µM) | 0.5 (≈ 0.841 µM) | 0.5 (≈ 0.841 µM) | > 32 | > 32 | > 32
CN(C)[C@@H]1C(O)=C(C(N)=O)C(=O)[C@@]2(O)C(O)=C3C(=O)c4c(O)c(NC(=O)[C@@H]5CCCCN5)cc(F)c4C[C@H]3C[C@@H]12 | 0.5 (≈ 0.895 µM) | 1 (≈ 1.79 µM) | 0.25 (≈ 0.448 µM) | 0.031 (≈ 0.0555 µM) | 0.063 (≈ 0.113 µM) | 0.5 (≈ 0.895 µM) | 8 (≈ 14.3 µM) | 2 (≈ 3.58 µM)
CN(C)[C@@H]1C(O)=C(C(N)=O)C(=O)[C@@]2(O)C(O)=C3C(=O)c4c(O)c(NC(=O)[C@@H]5CCCCN5C)cc(F)c4C[C@H]3C[C@@H]12 | 2 (≈ 3.49 µM) | 8 (≈ 14 µM) | 1 (≈ 1.75 µM) | 0.13 (≈ 0.227 µM) | 0.25 (≈ 0.437 µM) | 0.5 (≈ 0.873 µM) | > 32 | 2 (≈ 3.49 µM)
CN(C)[C@@H]1C(O)=C(C(N)=O)C(=O)[C@@]2(O)C(O)=C3C(=O)c4c(O)c(NC(=O)[C@H]5CCCCN5)cc(F)c4C[C@H]3C[C@@H]12 | 2 (≈ 3.58 µM) | 2 (≈ 3.58 µM) | 2 (≈ 3.58 µM) | 0.5 (≈ 0.895 µM) | 0.5 (≈ 0.895 µM) | 4 (≈ 7.16 µM) | > 32 | 16 (≈ 28.6 µM)
CN(C)[C@@H]1C(O)=C(C(N)=O)C(=O)[C@@]2(O)C(O)=C3C(=O)c4c(O)c(NC(=O)c5cccn5C)cc(F)c4C[C@H]3C[C@@H]12 | 0.25 (≈ 0.451 µM) | 0.5 (≈ 0.902 µM) | 0.5 (≈ 0.902 µM) | 8 (≈ 14.4 µM) | 8 (≈ 14.4 µM) | > 32 | > 32 | > 32
Cc1cc(C(=O)Nc2cc(F)c3c(c2O)C(=O)C2=C(O)[C@]4(O)C(=O)C(C(N)=O)=C(O)[C@@H](N(C)C)[C@@H]4C[C@@H]2C3)no1 | 0.25 (≈ 0.449 µM) | 0.5 (≈ 0.898 µM) | 0.5 (≈ 0.898 µM) | 2 (≈ 3.59 µM) | 2 (≈ 3.59 µM) | > 32 | > 32 | > 32
CN(C)[C@@H]1C(O)=C(C(N)=O)C(=O)[C@@]2(O)C(O)=C3C(=O)c4c(O)c(N)cc(F)c4C[C@H]3C[C@@H]12 | 0.25 (≈ 0.559 µM) | 2 (≈ 4.47 µM) | 2 (≈ 4.47 µM) | 0.25 (≈ 0.559 µM) | 4 (≈ 8.94 µM) | 2 (≈ 4.47 µM) | 32 (≈ 71.5 µM) | 4 (≈ 8.94 µM)
CN(C)[C@@H]1C(O)=C(C(N)=O)C(=O)[C@@]2(O)C(O)=C3C(=O)c4c(O)c(NC(=O)c5ccccc5)cc(F)c4C[C@H]3C[C@@H]12 | 0.25 (≈ 0.453 µM) | 0.25 (≈ 0.453 µM) | 0.5 (≈ 0.907 µM) | 16 (≈ 29 µM) | 16 (≈ 29 µM) | > 32 | > 32 | > 32
CN(C)[C@@H]1C(O)=C(C(N)=O)C(=O)[C@@]2(O)C(O)=C3C(=O)c4c(O)c(NC(=O)c5cccc(C(F)(F)F)c5)cc(F)c4C[C@H]3C[C@@H]12 | 0.25 (≈ 0.404 µM) | 0.5 (≈ 0.807 µM) | 0.13 (≈ 0.21 µM) | > 32 | > 32 | > 32 | > 32 | > 32
COc1cccc(C(=O)Nc2cc(F)c3c(c2O)C(=O)C2=C(O)[C@]4(O)C(=O)C(C(N)=O)=C(O)[C@@H](N(C)C)[C@@H]4C[C@@H]2C3)c1 | 0.13 (≈ 0.224 µM) | 0.25 (≈ 0.43 µM) | 0.13 (≈ 0.224 µM) | > 32 | > 32 | > 32 | > 32 | > 32
CN(C)c1ccccc1C(=O)Nc1cc(F)c2c(c1O)C(=O)C1=C(O)[C@]3(O)C(=O)C(C(N)=O)=C(O)[C@@H](N(C)C)[C@@H]3C[C@@H]1C2 | 0.13 (≈ 0.219 µM) | 0.13 (≈ 0.219 µM) | 0.063 (≈ 0.106 µM) | 32 (≈ 53.8 µM) | > 32 | > 32 | > 32 | > 32
CN(C)c1cccc(C(=O)Nc2cc(F)c3c(c2O)C(=O)C2=C(O)[C@]4(O)C(=O)C(C(N)=O)=C(O)[C@@H](N(C)C)[C@@H]4C[C@@H]2C3)c1 | 0.13 (≈ 0.219 µM) | 0.13 (≈ 0.219 µM) | 0.13 (≈ 0.219 µM) | > 32 | > 32 | > 32 | > 32 | > 32
CN(C)c1ccc(C(=O)Nc2cc(F)c3c(c2O)C(=O)C2=C(O)[C@]4(O)C(=O)C(C(N)=O)=C(O)[C@@H](N(C)C)[C@@H]4C[C@@H]2C3)cc1 | 0.063 (≈ 0.106 µM) | 0.063 (≈ 0.106 µM) | 0.063 (≈ 0.106 µM) | 2 (≈ 3.36 µM) | 8 (≈ 13.5 µM) | > 32 | > 32 | > 32
CN(C)[C@@H]1C(O)=C(C(N)=O)C(=O)[C@@]2(O)C(O)=C3C(=O)c4c(O)c(NC(=O)c5cccs5)cc(F)c4C[C@H]3C[C@@H]12 | 0.13 (≈ 0.233 µM) | 0.25 (≈ 0.448 µM) | 0.5 (≈ 0.897 µM) | 16 (≈ 28.7 µM) | 16 (≈ 28.7 µM) | > 32 | > 32 | > 32
CN(C)[C@@H]1C(O)=C(C(N)=O)C(=O)[C@@]2(O)C(O)=C3C(=O)c4c(O)c(NC(=O)c5cccnc5)cc(F)c4C[C@H]3C[C@@H]12 | 2 (≈ 3.62 µM) | 4 (≈ 7.24 µM) | 16 (≈ 29 µM) | 1 (≈ 1.81 µM) | 2 (≈ 3.62 µM) | > 32 | > 32 | > 32
CN(C)[C@@H]1C(O)=C(C(N)=O)C(=O)[C@@]2(O)C(O)=C3C(=O)c4c(O)c(NC(=O)[C@H]5CCCN5)cc(F)c4C[C@H]3C[C@@H]12 | 2 (≈ 3.67 µM) | 2 (≈ 3.67 µM) | 4 (≈ 7.35 µM) | 0.13 (≈ 0.239 µM) | 0.5 (≈ 0.918 µM) | 4 (≈ 7.35 µM) | 32 (≈ 58.8 µM) | 8 (≈ 14.7 µM)
